In ChEMBL document CHEMBL3352156, “Endoplasmic reticulum stress suppressive compounds from the edible mushroom Mycoleptodonoides aitchisonii” (J Nat Prod, 2014):
Active and inactive are the calls of the source. The rule behind the calls is not given here.

Key:
[1] = test system: N2a; assay: Protection against thapsigargin-induced ER-stress-dependent mouse Neuro2a cell death assessed as cell viability at > 50 uM after 24 hrs by MTT assay; format: functional, cell-based
How it was run: (§1)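 Neuro2a cells in D-MEM with 10% FBS, seeded at 2000 cells/well and grown 24 h. Pretreated 6 h with graded compound levels in serum-free D-MEM, then stressor added to final 0.5 μg/mL tunicamycin or 10 nM thapsigargin for 24 h. MTT 0.25 mg/mL for 2 h, stopped with SDS/DMF, A570. Viability as percent of untreated cells; TG mean ± SE, n = 10−12; Tukey–Kramer tests.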

[2] = test system: N2a; assay: Protection against tunicamycin-induced ER-stress-dependent mouse Neuro2a cell death assessed as cell viability after 24 hrs by MTT assay; format: functional, cell-based; how it was run: as §1

Structure (SMILES)	Activity [1]	Activity [2]
OCC[C@H](O)[C@H](O)Cc1ccccc1	Active	inactive
CC(=O)[C@@H]1COC(=O)[C@H]1C	Active	inactive
CC(=O)[C@@H]1COC(=O)[C@@H]1C	inactive	inactive
CC1=C(CO)C(C)(O)OC1=O (stereo unspecified)	Active	inactive
C[C@@H](O)[C@H]1COC(=O)[C@@H]1C	Active	inactive
OCC[C@H](O)CCc1ccccc1	Active	inactive
CC1=C(C(C)O)C(O)OC1=O (stereo unspecified)	Active	inactive
CC1=C(C)C(C)(O)OC1=O (stereo unspecified)	Active	inactive
